Data reported in ChEMBL document CHEMBL3045217, “Factors affecting the synergy of thiabendazole, sodium bicarbonate, and heat to control postharvest green mold of citrus fruit” (J Agric Food Chem, 2008).

Experiments:
Penicillium digitatum [1] = experiment: Fungicidal activity against Penicillium digitatum infected Valenica oranges assessed as fruit weight loss at 600 mg/L treated for 1 min at 20 degC postharvest at 20 hr after fungal conidial inoculation measured after 14 days of storage at 17 degC (water Rvb = 5.62%); format: functional
Penicillium digitatum [2] = experiment: Fungicidal activity against Penicillium digitatum infected Valenica oranges assessed as fruit weight loss at 600 mg/L treated for 1 min at 20 degC postharvest at 20 hr after fungal conidial inoculation measured after 7 days of storage at 17 degC (water Rvb = 3.13%); format: functional
Penicillium digitatum [3] = experiment: (§1) Fungicidal activity against TBZ-sensitive Penicillium digitatum infected Valencia oranges assessed as postharvest green mold incidence at 600 mg/L treated for 1 min at 20 degC at 20 hr after fungal conidial inoculation measured after 7 days of storage at 20 degC in presence of 1% SBC (water Rvb = 30.8%); format: functional
Method in brief: (§2)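 Fruit were surface-disinfected in 1 g/L hypochlorite for 30 s, rinsed, dried, then wounded twice equatorially (2 mm × 2 mm rod). Inoculation was a 1 min dip in P. digitatum conidia, 1 × 10^5 conidia/mL final. Fruit were held 20 h at 20 °C and 90% RH, dipped 1 min (SBC wt/vol), and air-dried. Storage was 20 °C, 90% RH. Decay incidence (% fruit with lesions) was scored at 5 d for mandarins and 7 d for oranges. Three replicates of 40 fruit were used; arcsin-transformed data were compared by LSD, p ≤ 0.05.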

Penicillium digitatum [4] = experiment: Fungicidal activity against Penicillium digitatum infected Valenica oranges assessed as fruit weight loss at 600 mg/L treated for 1 min at 20 degC postharvest at 20 hr after fungal conidial inoculation measured after 21 days of storage at 17 degC in presence of 2% SBC (water Rvb = 11.89%); format: functional
Fruit [5] = experiment: Drug residues in Citrus sinensis cvs. Valencia late (Valencia oranges) at 600 mg/L treated for 1 min at 20 degC postharvest measured after 10 days of storage at 17 degC by GC analysis; format: ADME
Method in brief: (§3)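 'Valencia' oranges were dipped 1 min in TBZ at 600 mg/L (20 °C, ±0.5, 1 or 2% wt/vol SBC), 400 mg/L (40 °C, ±SBC) or 200 mg/L (50 °C, alone), then air-dried. They were sampled at 0, 10 and 20 days at 17 °C. Peel of five fruit was frozen, and 5 g of homogenate was extracted with ethyl acetate/hexane (1/1) plus NaCl. The extract was dried under N2, taken up in acetone and analysed by GC. Results are mg/kg on a whole-fruit basis.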

Fruit [6] = experiment: Drug residues in Citrus sinensis cvs. Valencia late (Valencia oranges) at 200 mg/L treated for 1 min at 50 degC postharvest measured after 20 days of storage at 17 degC by GC analysis; format: ADME; method in brief: as §3
Penicillium digitatum [7] = experiment: as §1, with “Nova mandarins” for “Valencia oranges”, “5” for “7”, “0.5%” for “1%”, “100%)” for “30.8%)”; format: functional; method in brief: as §2
Penicillium digitatum [8] = experiment: Fungicidal activity against TBZ-sensitive Penicillium digitatum infected Nova mandarins assessed as postharvest green mold incidence at 400 mg/L treated for 1 min at 40 degC at 20 hr after fungal conidial inoculation measured after 5 days of storage at 20 degC (water Rvb = 100%); format: functional; method in brief: as §2
Fruit [9] = experiment: Drug residues in Citrus sinensis cvs. Valencia late (Valencia oranges) at 400 mg/L treated for 1 min at 40 degC postharvest measured after 10 days of storage at 17 degC in presence of 0.5% SBC by GC analysis; format: ADME; method in brief: as §3
Penicillium digitatum [10] = experiment: Fungicidal activity against Penicillium digitatum infected Valenica oranges assessed as fruit weight loss at 600 mg/L treated for 1 min at 20 degC postharvest at 20 hr after fungal conidial inoculation measured after 14 days of storage at 17 degC in presence of 0.5% SBC (water Rvb = 7.44%); format: functional
Inner fruit = experiment: Drug residues in Citrus sinensis cvs. Salustiana (Salustiana oranges) inner fruit at 600 mg/L treated for 1 min at 20 degC postharvest measured after overnight incubation at 17 degC in presence of 2% SBC by GC analysis; format: ADME
Method in brief: (§4)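 'Salustiana' oranges were washed with water and air-dried. They were dipped 1 or 3 min in TBZ 600 mg/L at 20 or 50 °C, or 1 min in TBZ 600 mg/L plus 2% SBC at 20 °C, then dried overnight at 17 °C in the dark. Surface residue was taken by water extraction and wax residue by chloroform extraction. Inner residue was measured in fruit after both extractions. Extracts were dried under N2, taken up in acetone and analysed by GC. Values are mg/kg on a whole-fruit basis.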

Fruit [11] = experiment: Total drug residues in Citrus sinensis cvs. Salustiana (Salustiana oranges) fruit at 600 mg/L treated for 1 min at 50 degC postharvest measured after overnight incubation at 17 degC by GC analysis; format: ADME
Method in brief: (§5)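 'Salustiana' oranges were water-washed, dried, dipped, then dried overnight at 17 °C in the dark. Unextracted fruit were used for total residues. Peel from five oranges was frozen at -18 °C. 5 g homogenized peel was extracted with 10 mL ethyl acetate/hexane (1/1) plus 2 g NaCl, shaken 30 min, then 1 mL of organic layer was dried under N2, redissolved in acetone, and run by GC without cleanup. Results are on a whole-fruit basis.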

Fruit [12] = experiment: Drug residues in Citrus sinensis cvs. Valencia late (Valencia oranges) at 400 mg/L treated for 1 min at 40 degC postharvest measured immediately post-drug treatment by GC analysis; format: ADME; method in brief: as §3
Fruit [13] = experiment: Drug residues in Citrus sinensis cvs. Valencia late (Valencia oranges) at 400 mg/L treated for 1 min at 40 degC postharvest measured after 20 days of storage at 17 degC by GC analysis; format: ADME; method in brief: as §3
Cuticular wax = experiment: Drug residues in Citrus sinensis cvs. Salustiana (Salustiana oranges) cuticular wax at 600 mg/L treated for 1 min at 50 degC postharvest measured after overnight incubation at 17 degC by GC analysis; format: ADME; method in brief: as §4
Fruit [14] = experiment: Drug residues in Citrus sinensis cvs. Valencia late (Valencia oranges) at 400 mg/L treated for 1 min at 40 degC postharvest measured immediately post-drug treatment in presence of 0.5% SBC by GC analysis; format: ADME; method in brief: as §3
Fruit [15] = experiment: Drug residues in Citrus sinensis cvs. Valencia late (Valencia oranges) at 600 mg/L treated for 1 min at 20 degC postharvest measured after 20 days of storage at 17 degC in presence of 2% SBC by GC analysis; format: ADME; method in brief: as §3
Penicillium digitatum [16] = experiment: Fungicidal activity against Penicillium digitatum infected Valenica oranges assessed as fruit weight loss at 600 mg/L treated for 1 min at 20 degC postharvest at 20 hr after fungal conidial inoculation measured after 7 days of storage at 17 degC in presence of 1% SBC (water Rvb = 3.89%); format: functional
Penicillium digitatum [17] = experiment: Fungicidal activity against Penicillium digitatum infected Valenica oranges assessed as fruit weight loss at 400 mg/L treated for 1 min at 40 degC postharvest at 20 hr after fungal conidial inoculation measured after 14 days of storage at 17 degC in presence of 1% SBC (water Rvb = 8.68%); format: functional
Fruit [18] = experiment: Total drug residues in Citrus sinensis cvs. Salustiana (Salustiana oranges) fruit at 600 mg/L treated for 1 min at 20 degC postharvest measured after overnight incubation at 17 degC by GC analysis; format: ADME; method in brief: as §5
Fruit [19] = experiment: Drug residues in Citrus sinensis cvs. Valencia late (Valencia oranges) at 600 mg/L treated for 1 min at 20 degC postharvest measured immediately post-drug treatment in presence of 1% SBC by GC analysis; format: ADME; method in brief: as §3

With `c1ccc2[nH]c(-c3cscn3)nc2c1` [THIABENDAZOLE] the Activity (Penicillium digitatum [1]) was 6.33%, the Activity (Penicillium digitatum [2]) was 3.59% and the Activity (Penicillium digitatum [3]) was 9.2%. For the same compound, the Activity (Penicillium digitatum [4]) was 13.39%, the Drug uptake (Fruit [5]) was 1.57 mg/kg and the Drug uptake (Fruit [6]) was 0.38 mg/kg. The Activity (Penicillium digitatum [7]) was 0%, the Activity (Penicillium digitatum [8]) was 1.7% and the Drug uptake (Fruit [9]) was 0.76 mg/kg. It also gave an Activity (Penicillium digitatum [10]) of 8.15%, a Drug uptake (Inner fruit) of 0.01 mg/kg and a Drug uptake (Fruit [11]) of 1.12 mg/kg. The Drug uptake (Fruit [12]) was 0.83 mg/kg, the Drug uptake (Fruit [13]) was 0.87 mg/kg and the Drug uptake (Cuticular wax) was 0.54 mg/kg. It also gave a Drug uptake (Fruit [14]) of 0.79 mg/kg, a Drug uptake (Fruit [15]) of 1.38 mg/kg and an Activity (Penicillium digitatum [16]) of 4.33%. For the same compound, the Activity (Penicillium digitatum [17]) was 8.11%, the Drug uptake (Fruit [18]) was 1.04 mg/kg and the Drug uptake (Fruit [19]) was 1.31 mg/kg.
